Bioassay records: PubChem, several laboratories
Hits are enriched below; roughly 1.4% of the tested compounds scored in any of these assays.
HTR5A ag ctr = HTR5A agonism, opioid heterodimer counter-screen | P47898 | HTR5A agonist assay, luminescence, cell-based | activation, % at 9.3 µM | hit rate 0.61% among 340,000; in the data active = activation mostly above about 9.5%, no sharp cut-off; inactive = mostly below about 7.6%;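 note: 0% = cells with vehicle only and 100% = reference agonist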
Target sequence (P47898 whole entry, looked up): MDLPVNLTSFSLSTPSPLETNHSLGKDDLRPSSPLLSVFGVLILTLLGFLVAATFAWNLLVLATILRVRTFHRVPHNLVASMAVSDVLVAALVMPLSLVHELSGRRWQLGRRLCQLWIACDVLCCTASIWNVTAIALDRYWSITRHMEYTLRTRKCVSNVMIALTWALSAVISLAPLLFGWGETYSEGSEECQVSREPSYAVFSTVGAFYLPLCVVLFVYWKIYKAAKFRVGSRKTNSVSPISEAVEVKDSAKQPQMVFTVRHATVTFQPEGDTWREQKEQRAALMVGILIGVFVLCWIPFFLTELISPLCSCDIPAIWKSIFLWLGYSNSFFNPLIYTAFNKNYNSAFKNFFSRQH
HTR5A inv ag = HTR5A inverse agonism, opioid heterodimer counter-screen; HTR5A cell line, luminescence; AID 504634; hit rate 0.083% among 340,000; P47898; inhibition, % at 9.3 µM; in the data active = inhibition mostly above about 23%, no sharp cut-off; inactive = mostly below about 18%;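 note: 0% = cells with DMSO and 100% = no-cell wells with DMSO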
Lipid droplet = hepatic lipid droplet formation modulation | AML12 mouse hepatocytes, oleate lipid droplets, BODIPY imaging | inhibition, % at 6.5 µM | hit rate 0.4% among 240,000;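 active = lipid droplet intensity inhibited by at least 50%, with more than 500 cells counted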
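Material: mouse AML12 hepatocyte cell line, fixed after treatment; Timing: compound with oleate, overnight; Technique: high-content imaging of BODIPY-stained droplets and DAPI nuclei; Probe or stimulus: oleate, 100 µM final; Dosing: compound at 6.5 µM only.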
MOR-DOR inv ag = mu-delta opioid heterodimer inverse agonism. inhibition, % at 9.3 µM. AID 504357. cell-based MOR-DOR heterodimer luminescence. hit rate 0.21% among 340,000; in the data active = inhibition above about 22%, passing the limit was not always enough;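 note: 0% = cells with DMSO and 100% = wells without cells with DMSO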
MOR-DOR ag = OPRM1-OPRD1 heterodimerization agonism | AID 504326 | activation, % at 9.3 µM | cells, luminescence | hit rate 0.3% among 340,000; in the data active = activation above about 18%;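 note: 0% = vehicle-treated cells and 100% = reference agonist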
MOR-DOR inv conf = OPRM1-OPRD1 heterodimer inverse agonism, confirmation | shares compounds with MOR-DOR inv ag | cells expressing OPRM1/OPRD1 heterodimer, luminescence | inhibition, % at 9.3 µM | hit rate 20% among 580 | AID 504900; in the data active = inhibition above about 32%;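 note: 0% = cells with DMSO and 100% = wells lacking cells with DMSO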
HTR5A inv count = HTR5A inverse agonism, opioid heterodimer counter-screen. inhibition, % at 9.3 µM. shares compounds with MOR-DOR inv ag. AID 504914. HTR5A-expressing cells, luminescence. 580 tested, under 10 active; call rule not given here;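 note: 0% = cells with DMSO and 100% = no-cell wells with DMSO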
* hit, by the source's call; i = inactive; / = no result given.

SMILES	HTR5A ag ctr	HTR5A inv ag	Lipid droplet	MOR-DOR inv ag	MOR-DOR ag	MOR-DOR inv conf	HTR5A inv count
c1ccc(CNc2nc(-c3ccccc3)nc3ccccc23)cc1	5	-19	-10	-16	3	/	/
CC(=O)OCC1(C)CN(c2ccccc2)N(C(C)=O)C1=O (stereo not given)	-5	11	7	40*	-8	-52	-202
O=C(O)COc1ccccc1/C=N/NC(=O)c1cc(-c2ccccc2)nc2ccccc12	-4	22	-6	7	-1	/	/
CC(C)(C)c1nnc(NC(=S)Nc2ccccc2)s1	-4	11	24	38*	-7	-17	6
O=C(CC1(O)C(=O)Nc2cc(Cl)cc(Cl)c21)c1ccncc1 (stereo not given)	-2	1	-19	29*	-5	-4	-9
Cn1c(=O)[nH]c(=O)c2c1nc(N1CCNCC1)n2Cc1cccc2ccccc12	-8	15	1	38*	-7	-57	-24
COc1ccc(/C=C/C(=O)NC(=S)Nc2cc([N+](=O)[O-])ccc2O)cc1OC	-6	16	-18	27	-5	/	/
Cc1cc(C(=O)NNc2ccc(Cl)cc2)no1	3	12	11	35*	-7	23	9
NC(=O)CN1C(=O)C(O)(CC(=O)c2ccccc2O)c2ccccc21 (stereo not given)	-6	17	-1	43*	-9	43*	1
CCCC(=O)OCCNc1cc(Sc2nc3ccccc3[nH]2)c2nonc2c1[N+](=O)[O-]	-8	18	-14	35*	-8	26	-4
CCOC(=O)c1ccc(NC(=O)Cn2nnc(-c3ccccc3)n2)cc1	-3	1	/	-49	9	/	/
Cc1ccc([N+](=O)[O-])cc1N=C1C(=O)Nc2ccccc21	-7	26	1	50*	-11	-51	-101
CCn1c(=O)c(C(=O)Nc2ncccc2O)c(O)c2ccccc21	3	-9	-6	16	-3	/	/
CC(=O)N1CCC(N(CCCOC(C)C)S(=O)(=O)c2ccc([N+](=O)[O-])cc2)CC1	1	-3	9	-1	0	/	/
CCc1c(C#N)c(SCCC(=O)Nc2ccc(F)cc2)nc2c1C(=O)CC(C)(C)C2	8	-23	30	-40	7	/	/
CC(=O)Nc1cccc(NC(=O)c2cc(-c3cccnc3)nc3ccc(Br)cc23)c1	2	-22	/	3	-1	/	/
C[n+]1c2n(c3ccccc31)N=C(c1cc(C(C)(C)C)c(O)c(C(C)(C)C)c1)CS2	-1	19	-94	32*	-6	51*	16
COC(=O)CN1C(=O)C(O)(CC(=O)c2cccc(Br)c2)c2ccccc21 (stereo not given)	-7	21	/	43*	-8	17	7
Cc1ccc(NC(=S)NNC(=O)c2ccc(N3CCOCC3)c([N+](=O)[O-])c2)cc1C	0	19	-8	22	-4	/	/
Cc1ccc2c(c1)C(=O)C(=O)N2Cc1ccccc1	8	-11	/	38*	-6	12	-4
O=C(NC(=S)N(CC1CCC1)CC1CCCO1)c1cccc([N+](=O)[O-])c1 (stereo not given)	-1	16	-4	16	-3	/	/
Cc1nc2oc3ccccc3c(=O)c2c(=O)n1Cc1ccccc1	-6	1	-4	9	-2	/	/
CCCOc1cccc(-c2cc(C(=O)NN)c3ccccc3n2)c1	-5	-4	0	0	0	/	/
Cc1ccc2cc(C=O)c(N3CCOCC3)nc2c1C	-3	10	-4	36*	-8	-74	-2
CCS(=O)(=O)N1CCC(C(=O)OCC(=O)c2ccc(Br)cc2)CC1	-3	6	/	35*	-7	1	-2
SMILES	HTR5A ag ctr	HTR5A inv ag	Lipid droplet	MOR-DOR inv ag	MOR-DOR ag	MOR-DOR inv conf	HTR5A inv count
CN(CC(=O)NC(=O)NCc1ccccc1)CC(=O)Nc1ccc(Cl)c(Cl)c1	-3	7	/	-13	3	/	/
COC(=O)CSc1nc2cc(OC)ccc2n1C	-4	11	11	10	-2	/	/
CCc1ccccc1NC(=O)CSc1nnc(-c2cc(C)[nH]n2)n1N	1	3	-3	10	-2	/	/
CCCCN(C(=O)c1ccc(N2CCCC2=O)cc1)c1c(N)n(CCC)c(=O)[nH]c1=O	4	-10	/	13	-3	/	/
COc1ccc(-c2[nH]ncc2CN(CCO)CC23CC4CC(CC(C4)C2)C3)c(OC)c1	-1	-22	-2	-26	5	/	/
C/C(=C\C(=S)Nc1ccccc1)Nc1ccccc1	-10	14	10	31*	-6	-22	2
Cc1ccc(NNC(=O)c2ccno2)cc1Cl	3	5	3	52*	-10	-40	-268
